Results published in ChEMBL document CHEMBL4400513, “Aurone derivatives as promising antibacterial agents against resistant Gram-positive pathogens” (Eur J Med Chem, 2019).
Activity calls are given as the source filed them.

How the values were obtained:
[1] = tested on: Staphylococcus aureus; test: Antimicrobial activity against methicillin-resistant Staphylococcus aureus after 18 to 24 hrs in aerobic condition by two-fold serial dilutions method; format: functional
In short: (§1)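 Strains grown on LB at 37 °C aerobically, then in Mueller-Hinton broth overnight at 200 rpm and brought to log phase (OD600 ~0.6). About 10^5 bacteria/mL exposed to two-fold serial dilutions 0–500 µM, DMSO 0.2% final as control. Aerobic incubation at 37 °C for 18–24 h; OD600 read; MIC = lowest concentration inhibiting visible growth. n = 3.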

[2] = tested on: Arthrobacter gandavensis; test: Antimicrobial activity against Arthrobacter gandavensis after 18 to 24 hrs in aerobic condition by two-fold serial dilutions method; format: functional
In short: (§2)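 Colonies grown overnight (~16 h) in Mueller-Hinton broth at 37 °C, 200 rpm, diluted 1/100 and grown to log phase (OD600 ~0.6), then diluted to ~10^5 bacteria/mL. Exposed to 0 to 500 µM in 1:2 series (0.2% DMSO final control), aerobic, 37 °C, 18–24 h. OD600 read; MIC = lowest concentration without visible growth; n = 3.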

[3] = tested on: Bacillus subtilis; test: Antimicrobial activity against Nisin-resistant Bacillus subtilis after 18 to 24 hrs in aerobic condition by two-fold serial dilutions method; format: functional; in short: as §1
[4] = tested on: Blautia producta; test: Antimicrobial activity against Clostridium coccoides after 18 to 24 hrs in anaerobic condition by two-fold serial dilutions method; format: functional
In short: (§3)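 Precultures in BHI broth at 37 °C in an anaerobic cabinet, grown to log phase (OD600 ~0.6), then seeded at ~10^5 bacteria/mL. Two-fold dilutions from 0 to 500 µM, 0.2% DMSO final as control. Plates incubated anaerobically at 37 °C for 18–24 h, OD600 read; MIC = lowest concentration giving no visible growth; independent triplicate.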

[5] = tested on: Clostridioides difficile; test: Antimicrobial activity against Clostridium difficile after 18 to 24 hrs in anaerobic condition by two-fold serial dilutions method; format: functional; in short: as §3
[6] = tested on: Enterococcus faecalis; test: Antimicrobial activity against Enterococcus faecalis after 18 to 24 hrs in anaerobic condition by two-fold serial dilutions method; format: functional
In short: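 BHI preculture at 37 °C brought to log phase (OD600 ~0.6), then ~10^5 bacteria/mL exposed to 0 to 500 µM (1:2 dilutions, 0.2% DMSO final control). Anaerobic conditions from a gas-pack system, 37 °C, 18–24 h. OD600 read; MIC = lowest concentration with no visible growth; n = 3.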

[7] = tested on: Cutibacterium acnes; test: Antimicrobial activity against Propionibacterium acnes after 18 to 24 hrs in aerobic condition by two-fold serial dilutions method; format: functional
[8] = tested on: Bacteroides thetaiotaomicron; test: Antimicrobial activity against Bacteroides thetaiotaomicron after 18 to 24 hrs in anaerobic condition by two-fold serial dilutions method; format: functional; in short: as §3
[9] = tested on: Escherichia coli; test: Antimicrobial activity against Escherichia coli after 18 to 24 hrs in aerobic condition by two-fold serial dilutions method; format: functional; in short: as §2
[10] = tested on: Helicobacter pylori; test: Antimicrobial activity against Helicobacter pylori after 18 to 24 hrs in anaerobic condition by two-fold serial dilutions method; format: functional
In short: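 Mueller-Hinton broth preculture grown to log phase (OD600 ~0.6), diluted to ~10^5 bacteria/mL. Serial 1:2 dilutions 0 to 500 µM, 0.2% DMSO final control. Incubated at 37 °C for 18–24 h under anaerobic conditions from a gas-pack system; OD600 read; MIC = lowest concentration without visible growth; triplicate.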

[11] = tested on: Klebsiella variicola; test: Antimicrobial activity against Klebsiella variicola after 18 to 24 hrs in aerobic condition by two-fold serial dilutions method; format: functional; in short: as §2
[12] = tested on: Shigella flexneri; test: Antimicrobial activity against Shigella flexneri after 18 to 24 hrs in aerobic condition by two-fold serial dilutions method; format: functional; in short: as §2
[13] = tested on: Vibrio alginolyticus; test: Antimicrobial activity against Vibrio alginolyticus after 18 to 24 hrs in aerobic condition by two-fold serial dilutions method; format: functional; in short: as §2
[14] = tested on: Aspergillus flavus; test: Antifungal activity against Aspergillus flavus after 2 to 5 days by two-fold serial dilutions method; format: functional
In short: (§4)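 Broth two-fold serial dilution MIC, 0 to 500 µM (1:2 steps), from 200 mM DMSO stocks; 0.2% DMSO final as vehicle control. Inoculum about 10^5 cells/mL. Strains maintained on potato dextrose agar and in RPMI medium. Plates held at room temperature for 2 to 5 days, OD600 read; MIC = lowest concentration preventing visible growth; independent triplicate.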

[15] = tested on: Fusarium graminearum; test: Antifungal activity against Fusarium graminearum after 2 to 5 days by two-fold serial dilutions method; format: functional
In short: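 F. graminearum grown on potato dextrose agar and in RPMI medium. Broth microdilution by NCCLS, two-fold serial dilution 0–500 µM, DMSO 0.2% final as vehicle control. Plates kept at room temperature 2 to 5 days, OD600 read; MIC taken as lowest concentration with no visible growth. Independent triplicate.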

[16] = tested on: Fusarium oxysporum; test: Antifungal activity against Fusarium oxysporum after 2 to 5 days by two-fold serial dilutions method; format: functional; in short: as §4
[17] = tested on: Staphylococcus aureus; test: Bactericidal activity against methicillin-resistant Staphylococcus aureus in aerobic condition; format: functional, organism-based
[18] = tested on: Bacillus subtilis; test: Bactericidal activity against Nisin-resistant Bacillus subtilis in aerobic condition; format: functional, organism-based
[19] = tested on: Blautia producta; test: Bactericidal activity against Clostridium coccoides in anaerobic condition; format: functional, organism-based
In short: (§5)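 From the MIC plates, 10 µL from each well without growth was streaked onto agar suited to the organism and incubated under that organism's growth conditions. Colonies were then counted; MBC = lowest concentration allowing ≤1 colony, i.e. killing 99.9% of bacteria.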

[20] = tested on: Clostridioides difficile; test: Bactericidal activity against Clostridium difficile in anaerobic condition; format: functional, organism-based; in short: as §5
[21] = tested on: Cutibacterium acnes; test: Bactericidal activity against Propionibacterium acnes in aerobic condition; format: functional, organism-based; in short: as §5
[22] = tested on: Citrobacter rodentium; test: Bactericidal activity against Citrobacter rodentium in aerobic condition; format: functional, organism-based; in short: as §5
[23] = tested on: Escherichia coli; test: Bactericidal activity against Escherichia coli MRS in aerobic condition; format: functional, organism-based; in short: as §5
[24] = tested on: Helicobacter pylori; test: Bactericidal activity against Helicobacter pylori in anaerobic condition; format: functional, organism-based; in short: as §5
[25] = tested on: Salmonella enterica; test: Bactericidal activity against Salmonella enterica in aerobic condition; format: functional, organism-based
In short: (§6)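 MH broth; log-phase bacteria (OD600 ~0.6) diluted to ~10^5 bacteria/mL and exposed to two-fold serial dilutions (0–500 µM; 0.2% DMSO final as vehicle control) at 37 °C, aerobic, 18–24 h. MIC is the lowest concentration preventing visible growth (OD600). MBC is found by streaking 10 µL from no-growth wells onto agar; the MBC is the concentration where ≤1 colony grew. n = 3.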

[26] = tested on: Vibrio diabolicus; test: Bactericidal activity against Vibrio diabolicus in aerobic condition; format: functional, organism-based; in short: as §6
[27] = tested on: Aspergillus flavus; test: Fungicidal activity against Aspergillus flavus; format: functional, organism-based
In short: (§7)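 Filamentous fungi grown on potato dextrose agar and tested in RPMI medium with two-fold serial dilutions (0–500 µM, 0.2% DMSO final). Plates held at room temperature for 2 to 5 days, then OD600 read; MIC taken as the lowest concentration with no visible growth. The fungicidal endpoint is ≤1 colony after streaking 10 µL of no-growth wells on agar. n = 3.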

[28] = tested on: Stachybotrys chartarum; test: Fungicidal activity against Stachybotrys chartarum; format: functional, organism-based; in short: as §7

O=C1/C(=C/c2ccccc2)Oc2cc(O)cc(O)c21
500 µM: MIC [4]
15.6 to 31.2 µM: MIC [1]
active: Activity [17] | Activity [18] | Activity [19] | Activity [20] | Activity [21] | Activity [22] | Activity [23] | Activity [24] | Activity [25] | Activity [26] | Activity [27] | Activity [28]
62.5 µM: MIC [5]
31.2 µM: MIC [2] | MIC [3] | MIC [7] | MIC [13] | MIC [15]
15.6 µM: MIC [6] | MIC [10]
> 500 µM: MIC [8] | MIC [9] | MIC [11] | MIC [12] | MIC [14] | MIC [16]

COc1cc(/C=C2\Oc3cc(O)cc(O)c3C2=O)ccc1OCc1ccccc1
250 µM: MIC [4]
3.9 µM: MIC [3] | MIC [13]
15.6 µM: MIC [1] | MIC [10]
> 500 µM: MIC [8] | MIC [9] | MIC [11] | MIC [12] | MIC [14] | MIC [16]
31.2 µM: MIC [2] | MIC [5] | MIC [7]
15.6 to 31.2 µM: MIC [6]
active: Activity [17] | Activity [18] | Activity [19] | Activity [20] | Activity [21] | Activity [22] | Activity [23] | Activity [24] | Activity [25] | Activity [26] | Activity [27] | Activity [28]
500 µM: MIC [15]

O=C1/C(=C/c2ccc(F)cc2)Oc2cc(O)cc(O)c21
> 500 µM: MIC [4] | MIC [8] | MIC [9] | MIC [10] | MIC [11] | MIC [12] | MIC [14] | MIC [15] | MIC [16]
15.6 µM: MIC [2]
7.8 to 15.6 µM: MIC [1]
31.2 µM: MIC [3] | MIC [7]
125 µM: MIC [13]
125 to 250 µM: MIC [6]
62.5 µM: MIC [5]
active: Activity [17] | Activity [18] | Activity [19] | Activity [20] | Activity [21] | Activity [22] | Activity [23] | Activity [24] | Activity [25] | Activity [26] | Activity [27] | Activity [28]
